Measurements as given in ChEMBL document CHEMBL4513216, “Probing the Open Global Health Chemical Diversity Library for Multistage-Active Starting Points for Next-Generation Antimalarials” (ACS Infect Dis, 2020).

Experiment: Toxicity liver stage against HepG2, at 10uM
Assay type: cell-based
Design: test concentration 10 uM, cell line HepG2-A16-CD81EGFP
Conditions: human, HepG2-A16-CD81EGFP cells; read-out: INHIBITION
Summary of the method: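 Uninfected HepG2-A16-CD81EGFP cells, 3 × 10^3 per well, 1536-well, plated on prespotted compound at 10 μM final, parasite-free screening media added to match infected plates; puromycin 10 μM positive, DMSO 0.5% negative; run in parallel with 48 h PbLuc assay at 37 °C, 5% CO2; viability by CellTiter-Glo luminescence, normalized to controls.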

| SMILES | cytotoxicity at 10 µM [%] |
| --- | --- |
| Cc1cc(NCCO)nc2[nH]nc(N)c12 | -51.7 |
| Cc1cccn2c(=O)cc(OC(=O)c3ccccc3Cl)nc12 | 10.7 |
| Cc1cc(NC(=O)CCn2nc(C)c3ccccc32)n(C)n1 | 3.4 |
| CCN(CC)C(=O)CSc1nc2cc(C)nc-2c(O)n1Cc1ccco1 | 3.49 |
| Cc1nn(C)cc1S(=O)(=O)N(CCc1ccccc1)Cc1ccn(C)n1 | 1.43 |
| CNc1cc(C2CN(C(=O)c3cscn3)CCO2)nc(C)n1 (stereo not given) | 9.49 |
| COc1cc2c(cc1CN1CCc3sccc3C1C)OCO2 (stereo not given) | 7.01 |
| CC(C)C(=O)N1CCCC1c1nc(N(C)C)ncc1-c1ccc(Cl)cc1 (stereo not given) | 20.1 |
| Cc1cc(N2CCOC(c3ccncn3)C2)ncn1 (stereo not given) | 2.91 |
| Cc1nccc(CC2COCCN(c3cnccn3)C2)n1 (stereo not given) | 0.933 |
| O=C1NC2(Cc3ccccc31)CN(CC1CCNCC1)C2 | 10.8 |
| CN(C)c1ccc(C(=O)N2CCCc3cc(OC(F)(F)F)ccc32)cn1 | -45.9 |
| CCc1ccc2c(c1)C(CCNC(=O)CCc1ccsc1)C(=O)N2 (stereo not given) | -41.5 |
| CSC(C)CC(=O)N1CCC(n2ccnn2)CC1 (stereo not given) | -47.9 |
| CCCNC(=O)c1cccc2ncccc12 | -50.3 |
| COc1ccccc1C(C)CC(=O)N1CCN(S(N)(=O)=O)CC1 (stereo not given) | -51.3 |
| Cc1nc(CN2CCC23CCN(Cc2ccoc2)CC3)cs1 | -109 |
| CC(C)N(C)Cc1cc(=O)n2c(n1)CN(C(=O)c1ccc[nH]1)CCC2 | -105 |
| CCOc1ccc(OCc2nc3c(c(=O)[nH]2)CCNC3)cc1 | 8.55 |
| CC1(C)CN(S(=O)(=O)N2CCOCC2)CC1c1ccccc1 (stereo not given) | 1.69 |
| COc1ccc(NC(=O)c2ccc(CN3CC[C@H](O)C3)cc2)c(OC)n1 | 6.21 |
| Cc1ccc([C@@H]2CN(C(=O)c3cc[nH]c3)C[C@H]2NC(=O)C2CC2)cc1 | -7.59 |
| Cc1ccc(OC2(C(=O)O)CCN(C(=O)c3ccsc3)CC2)cn1 | -4.09 |

| SMILES | cytotoxicity at 10 µM [%] |
| --- | --- |
| COc1ccc(Cc2ncc3c(n2)CN(C(=O)C2COCCO2)C3)cc1 (stereo not given) | -0.579 |
| CCCOCC(=O)N1CCc2c(cccc2S(=O)(=O)N2CCOCC2)C1 | 2.71 |
| COCc1cc(N(C)CCc2c(C)n[nH]c2C)ncn1 | 0.681 |
| CC(=O)N1CCOC(CNC(=O)c2cccc(CCC(C)(C)O)c2)C1 (stereo not given) | 0.303 |
| Cc1oc(-c2cccc(F)c2)nc1CN1CCOCS1(=O)=O | 2.74 |
| COc1ccc(CC2(CO)CCN(c3cc(N)ncn3)CC2)cc1 | -12.9 |
| COCCN1CCC(CN(CC2CCCO2)C(=O)COC)CC1 (stereo not given) | -21.1 |
| Cn1c(Cn2ccnc2)nnc1C1CCCN(C2CCCCC2)C1 (stereo not given) | -13.2 |
| CCn1ccnc1CN1CCC(CNC(=O)c2ccc(C)nc2)C1 (stereo not given) | -8.8 |
| Nc1nccc(NCc2cc3n(n2)CCCN(C2CCCCC2)C3)n1 | -16 |
| CCCc1cc(CNC(=O)C2CCOc3ccccc3C2)on1 (stereo not given) | -3.8 |
| Cc1cnn(C2CN(CC(=O)NCc3ccccn3)C2)c1 | -10.9 |
| N#Cc1ccc(CN2CCC(c3ccnn3CCO)CC2)cc1 | -1.72 |
| Cc1cc(C2CCCN2CC(=O)N(CCC#N)c2ccccc2F)on1 (stereo not given) | -1.5 |
| CCN(CC)Cc1ccc(C(=O)N2CCN(CC(C)O)CC2)cc1 (stereo not given) | -12.6 |
| CN(C)C[C@H]1OC[C@@H]2CCN(S(=O)(=O)c3ccccc3)C[C@@H]21 | 1.44 |
| CCOC1COC2(CCN(CC3CC3)CC2)C1 (stereo not given) | -106 |
| O=C(c1ccc(F)cc1)N1CCC2(CCCN2CC2CC2)CC1 | 5.05 |
| COCC(=O)NCc1cc(=O)n2c(n1)CN(CC1CC1)CCC2 | -88.5 |
| c1cncc(CO[C@H]2CN(Cc3ccco3)[C@@H]3COC[C@H]23)c1 | -101 |
| CC(C)CC(=O)N1CC[C@H]2N(C)CC[C@@]2(C(=O)Nc2cccnc2)CC1 | -96.9 |
| O=C([C@@H]1C[C@@H]2CCN(Cc3ccoc3)C[C@H]2O1)N1CCCC1 | -101 |
